# ANO1 activ: TMEM16A chloride channel activators or potentiators, primary screen, cell-based, HTS. HEK293 TMEM16A/YFP-H148Q/I152L, iodide quench fluorescence; hits give low values. B-score at 10 µM. 0.3% of 340,000 active. AID 623877, 2012;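 active = fluorescence-ratio B-score plate-corrected deviation score at least 3 library SD below zero, with starting fluorescence score within 5 deviations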;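 note: channel opened by trigger with iodide after compound preincubation; score built on the fluorescence ratio of max minus min over baseline; more negative score means more quench and so TMEM16A activation or potentiation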
# Target sequence (Q8BHY3 whole entry, looked up): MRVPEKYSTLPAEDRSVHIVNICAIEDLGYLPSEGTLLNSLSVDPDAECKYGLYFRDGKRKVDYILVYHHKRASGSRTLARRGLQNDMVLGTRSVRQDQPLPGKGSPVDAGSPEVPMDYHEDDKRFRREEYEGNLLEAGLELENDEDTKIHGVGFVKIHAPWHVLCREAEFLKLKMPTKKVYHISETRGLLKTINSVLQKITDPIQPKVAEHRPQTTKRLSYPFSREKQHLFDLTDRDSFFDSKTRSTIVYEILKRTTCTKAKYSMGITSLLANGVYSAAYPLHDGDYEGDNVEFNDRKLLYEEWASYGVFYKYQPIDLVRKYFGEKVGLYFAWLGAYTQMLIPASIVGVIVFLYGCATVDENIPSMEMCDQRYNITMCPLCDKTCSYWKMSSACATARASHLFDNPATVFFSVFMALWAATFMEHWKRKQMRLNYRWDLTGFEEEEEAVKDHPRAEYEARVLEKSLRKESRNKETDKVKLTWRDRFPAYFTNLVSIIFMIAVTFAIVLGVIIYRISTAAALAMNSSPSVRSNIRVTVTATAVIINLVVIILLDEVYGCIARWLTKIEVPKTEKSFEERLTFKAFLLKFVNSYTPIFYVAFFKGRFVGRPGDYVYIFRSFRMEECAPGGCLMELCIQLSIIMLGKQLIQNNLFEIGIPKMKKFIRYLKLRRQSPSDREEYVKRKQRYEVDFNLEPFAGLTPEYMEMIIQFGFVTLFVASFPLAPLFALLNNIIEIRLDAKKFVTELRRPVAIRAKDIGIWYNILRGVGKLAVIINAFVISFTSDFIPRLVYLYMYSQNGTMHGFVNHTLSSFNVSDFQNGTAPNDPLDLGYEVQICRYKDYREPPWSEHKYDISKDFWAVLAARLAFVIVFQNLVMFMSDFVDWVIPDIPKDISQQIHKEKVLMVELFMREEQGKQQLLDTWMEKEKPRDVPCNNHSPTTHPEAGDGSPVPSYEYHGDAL
# DNA FID counter: compounds displacing fluorescent DNA intercalator, primary screen, artefact control for HCV NS3 helicase inhibitor project, biochemical, FID fluorescence | inhibition, % at 7.9 µM | AID 1845, 2009 | DNA fluorescent intercalator displacement | 0.17% of 290,000 active; in the data active = inhibition above about 37%;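 note: 0% = vehicle and 100% = reference compound; higher means more ethidium bromide displaced from hairpin DNA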
# ANO1 block: TMEM16A chloride channel inhibitors, primary screen, cell-based, HTS; Anoctamin-1 (Mus musculus), Q8BHY3; HEK293 TMEM16A/YFP iodide influx fluorescence, ionomycin; normalized B-score (activity score, 25-100; higher = stronger inhibition) at 10 µM; 1.2% of 310,000 active;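 active = ratio plate-corrected score three or more library SD toward inhibition, starting fluorescence score within five deviations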;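 note: score derived from kinetic fluorescence span divided by baseline fluorescence per well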
# Apaf1 inhib: inhibitors of human Apaf-1 apoptosome, primary screen, biochemical, DEVD-Rh110 fluorescence, uHTS | reconstituted apoptosome caspase-3 activity | inhibition, % at 20 µM | Apoptotic protease-activating factor 1 (Homo sapiens), O14727 | 0.71% of 330,000 active; active = inhibition of at least 40% at 20 µM;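 note: plate controls were DMSO wells for no effect and DEVD-CHO caspase inhibitor wells for full effect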
#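 Assay system – apoptosome proteins · Medium – Hepes buffer, pH 7.5 · Also added – cytochrome c with DEVD-Rh110 · Timing – 30 min compound preincubation, 50 min activation, room temperature · Detection – Rh110 fluorescence, excitation 480 nm, emission 540 nm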
# UBC13 inh: UBC13 polyubiquitin chain formation inhibitors, primary screen, biochemical, TR-FRET, uHTS; Ubiquitin-conjugating enzyme E2 N (Homo sapiens), P61088; inhibition, % at 20 µM; 0.47% of 330,000 active; in the data active = inhibition above about 45%, passing the limit was not always enough
# TMEM16A reconf: TMEM16A chloride channel inhibitors, confirmation, cell-based, re-confirmation; inhibition, % at 10 µM; 39% of 2,300 active; shares compounds with ANO1 block; HEK293 TMEM16A/YFP-H148Q, iodide quench fluorescence; ionomycin added to raise cell calcium;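 active = mean duplicate percent inhibition, scaled so buffer wells are 0 and the reference blocker 100, over three buffer SD above buffer mean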
# HEK293 Ca mobil: calcium mobilization in TMEM16A/YFP HEK293 cells, confirmation, counter-screen for TMEM16A inhibitor project. shares compounds with ANO1 block. Fluo4 calcium mobilization. calcium response (% of ionomycin), % at 10 µM. 2% of 2,300 active;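 active = duplicate-averaged calcium signal over 20% of the ionomycin maximum, relative to buffer baseline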;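 note: each well's signal is peak minus trough fluorescence divided by its pre-addition baseline; 0% = buffer wells and 100% = ionomycin wells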
# YFP-HEK293 quench: iodide YFP quench changes in parental YFP-HEK293, counter-screen for TMEM16A inhibitor project, cell-based. shares compounds with ANO1 block. ionomycin. YFP ratio F(max-min)/F0 at 10 µM. 2,300 tested, under 10 active. AID 652233, 2013;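 active = yellow fluorescent protein signal ratio exceeding the buffer control mean by over 5 SD of those controls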;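 note: ratio is mean of duplicate wells from kinetic YFP trace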
# ClC-1 rat inh: ClC-1 chloride channel inhibition, selectivity assay for TMEM16A inhibitor project, cell-based, voltage-dependent ClC-1. shares compounds with ANO1 block. CHO ClC-1-YFP, iodide influx fluorescence quench; iodide control reads 0, buffer control 100. ratio percent, % at 10 µM. 2,300 tested, under 10 active. AID 652236, 2013;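 active = duplicate-mean ratio percent above the mean of iodide-only control wells, which defines zero, plus 5 of their SD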;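 note: higher percent means stronger block of ClC-1 iodide influx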
# Active calls of the source: *; i = inactive; . = no result shown. Hits are enriched below; roughly 2.4% of the tested compounds scored in any of these assays.
SMILES,ANO1 activ,DNA FID counter,ANO1 block,Apaf1 inhib,UBC13 inh,TMEM16A reconf,HEK293 Ca mobil,YFP-HEK293 quench,ClC-1 rat inh
COC(=O)c1ccccc1NC(=O)Cn1c(=O)n(CCC(=O)NC2CCN(Cc3ccccc3)CC2)c(=O)c2ccccc21,i,-1,i,-20,11,.,.,.,.
O=C(CSC1CC(=O)N(CC(c2ccccc2)c2ccccc2)C1=O)Nc1ccc(Cl)cc1 (stereo not drawn),i,-12,25*,.,.,i,i,-1.1,-2
CCOc1cc(C(=O)N/N=C/c2cn(-c3ccccc3)nc2-c2cc3ccccc3o2)cc(OCC)c1OCC,i,.,.,.,.,.,.,.,.
O=C(c1cccc(S(=O)(=O)N2CCc3ccccc32)c1)N1CCN(c2ccccc2)CC1,i,.,.,21,-10,.,.,.,.
N#CC(c1ccc(F)cc1)c1ccc(C(=O)c2ccc(F)cc2)cc1 (stereo not drawn),i,-6,100*,0,-1,28%*,i,-0.88,-14
Cc1nc2cc(C)c(C)cc2s1,i,-2,i,-2,-8,.,.,.,.
CCCCCOc1ccc(/C(C)=N/NC2=NCCN2)cc1,i,16,i,9,35,.,.,.,.
COc1ccccc1NC(=O)c1cc2cc(Br)ccc2cc1O,i,1,100*,.,.,76%*,i,-0.89,-15
CN1c2ccccc2-c2ccccc2S1(=O)=O,i,.,.,.,.,.,.,.,.
Cc1cccc(OCC(=O)Nc2nnc(S(=O)(=O)N3CCCCCC3)s2)c1,i,-43,i,8,-16,.,.,.,.
CC1(C)Cc2c(sc(NC(=O)c3ccc(S(=O)(=O)N4CCCC4)cc3)c2C#N)C(C)(C)N1,i,10,i,-3,-1,.,.,.,.
COCCN(C(=S)Nc1ccc(C(C)C)cc1)C(C)c1cccs1 (stereo not drawn),i,-7,25*,1,-1,i,i,-0.85,-13
COc1ccc(OC)c(C2CC(=O)N3CN(c4ccccc4)CSC3=C2C#N)c1 (stereo not drawn),i,-33,i,14,-9,.,.,.,.
CC1CC(C)CN(CCCNC(=O)c2ccc3nc(N4CCCCC4)sc3c2)C1 (stereo not drawn),i,8,100*,15,15,i,i,-1.1,-20
Cc1ccc2nc(Cl)c3nnnn3c2c1,i,3,i,-5,-1,.,.,.,.
CN1CCN(C2CCCCCC2)CC1,i,0,25*,7,-7,i,i,-0.8,-10
CCCCC1(C)OC(=O)C(=Cc2ccc(N(C)C)cc2)C(=O)O1 (stereo not drawn),i,0,i,5,-54,22%*,i,-0.88,-12
N#Cc1c(-c2ccccc2)nc(SCc2ccc(Cl)cc2)[nH]c1=O,i,-2,100*,11,16,i,i,-1.2,-18
CCN(CC)c1ccc(Nc2nc(N3CCOCC3)c3ccccc3n2)cc1,i,7,100*,30,7,i,i,-1.2,-18
CC(=O)NC(c1ccccc1)c1cccnc1 (stereo not drawn),i,-1,25*,2,1,i,i,-1.1,-8
O=C(Nc1ccc(Cl)cc1)N1CCN(C(=O)C2CCCO2)CC1 (stereo not drawn),i,-7,i,8,0,.,.,.,.
FC(F)(F)c1ccc(N2CCN(c3cc(-c4ccccc4)nc4ncnn34)CC2)nc1,i,-6,100*,16,32,36%*,i,-0.79,-20
COc1ccc(C(=O)OCCc2ccc(O)cc2)cc1,i,-7,25*,0,-3,i,i,-1,-4
O=C(Nc1ccc(F)cc1F)N1CCCN(c2ccc(C(F)(F)F)cn2)CC1,i,-16,25*,8,5,18%*,i,-1.1,1
CCCCNC(=O)CSc1nc2c(sc(=S)n2-c2cc(Cl)ccc2OC)c(=O)[nH]1,i,-19,i,1,-11,.,.,.,.
SMILES,ANO1 activ,DNA FID counter,ANO1 block,Apaf1 inhib,UBC13 inh,TMEM16A reconf,HEK293 Ca mobil,YFP-HEK293 quench,ClC-1 rat inh
CS(=O)(=O)c1ccc(Sc2nc3ccccc3[nH]2)c([N+](=O)[O-])c1,i,8,i,-4,-8,i,i,-0.92,2
O=C(O)CCCN1C(=O)/C(=C\c2ccc(-c3nc4ccccc4s3)o2)SC1=S,i,-11,25*,-81,-102,24%*,i,-1.1,-10
CCOC(=O)c1c(NC(=O)CSc2nnc(N)s2)sc(C)c1-c1ccc(C)cc1,i,-9,25*,16,1,i,i,-1.1,-13
CCCC(=O)Nc1ccc2nc(SCC(=O)N3CCCC3)sc2c1,i,-19,i,-23,-15,.,.,.,.
COc1ccc2[nH]cc(CCNS(=O)(=O)c3ccc(F)cc3)c2c1,i,4,25*,8,12,i,i,-1,-8
CC1CCC(NC(=O)COC(=O)c2ccco2)CC1 (stereo not drawn),i,.,.,9,-4,.,.,.,.
CCOc1cc(/C=C2\N=C(SC)SC2=O)cc([N+](=O)[O-])c1OC(C)=O,i,3,100*,6,-92,i,i,-0.94,-3
Nc1c(C(=O)Nc2nc3ccccc3s2)sc2nc(-c3cccs3)ccc12,i,-3,i,11,-12,i,i,-0.62,20
Cc1ccc(S(=O)(=O)NC(C(=O)N2CCOCCOCCOCC2)c2ccccc2)cc1 (stereo not drawn),i,-23,i,1,-2,.,.,.,.
COc1cc(N)c(Cl)cc1C(=O)OCC(=O)NCc1cccs1,i,.,.,-7,19,.,.,.,.
COc1ccc(NC(=O)c2csc(Cc3ccc(Cl)cc3)n2)cc1,i,-19,100*,13,5,i,i,-0.91,-4
